Holding throughout (assay type): functional
Test [1] has as its system Escherichia coli. The test can be described thus: In Vitro antibacterial activity against (Ec L) Escherichia coli […] strain. A digest of the protocol: (§1)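 Panel of standard ATCC strains plus modified strains: methicillin-resistant, hyperpermeable, β-lactamase-producing (TEM1, TEM2, SHV) and β-lactamase-lacking. MIC determined in Mueller Hinton 2 medium, inoculum 10⁴ cells/mL, incubated 24 h at 37 °C.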

The subject of test [2] is Escherichia coli. The test can be described thus: In Vitro antibacterial activity against (Ec) Escherichia coli ATCC 25922. A digest of the protocol: as §1
In test [3] the test system is Pseudomonas aeruginosa. Nature of the test: In Vitro antibacterial activity against (Pa) hyperpermeable Pseudomonas aeruginosa […] strain. Summed up: as §1
Test [4] concerns Escherichia coli. Nature of the test: In Vitro antibacterial activity against (Ec TEM1) Escherichia coli […] strain. A digest of the protocol: as §1
The subject of test [5] is Pseudomonas aeruginosa. The test can be described thus: In Vitro antibacterial activity against (Pa G242) hyperpermeable Pseudomonas aeruginosa strain. Summed up: as §1
In test [6] the test system is Escherichia coli. Nature of the test: In Vitro antibacterial activity against (Ec DC2) hyperpermeable Escherichia coli strain. A digest of the protocol: as §1
Test [7] concerns Staphylococcus aureus. Nature of the test: In vitro antibacterial activity against Sa MR(II) homogeneous methicillin resistant Staphylococcus aureus. Summed up: (§2)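 MIC was determined in Mueller Hinton 2 medium with an inoculum of 10⁴ cells/mL and incubation for 24 h at 37 °C. Strains: Sa(I) is S. aureus ATCC 29213; Sa MR(I) is a heterogeneous methicillin-resistant S. aureus; Sa MR(II) is a homogeneous methicillin-resistant S. aureus.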

Test [8] has as its system Escherichia coli. The test can be described thus: In Vitro antibacterial activity against (Ec SHV) Escherichia coli […] strain. Summed up: as §1
In a further test the test system is Enterococcus faecalis. Nature of the test: In Vitro antibacterial activity against (Ef) Enterococcus faecalis ATCC 29212. Summed up: as §1
The test system of test [9] is Staphylococcus aureus. Nature of the test: In vitro antibacterial activity against Sa(II) Staphylococcus aureus ATCC 25923. Summed up: as §1
The test system of test [10] is Escherichia coli. The test can be described thus: In Vitro antibacterial activity against (Ec TEM2) Escherichia coli […] strain. A digest of the protocol: as §1
The test system of test [11] is Staphylococcus aureus. The test can be described thus: In vitro antibacterial activity against Sa MR(I) heterogeneous methicillin resistant Staphylococcus aureus. Summed up: as §2
In test [12] the test system is Pseudomonas aeruginosa. The test can be described thus: In Vitro antibacterial activity against (Pa) Pseudomonas aeruginosa ATCC 27853. A digest of the protocol:
as §1

Test [13] deals with Staphylococcus aureus. The test can be described thus: In vitro antibacterial activity against Sa(I) Staphylococcus aureus ATCC 29213. Summed up:
as §2

The source of these data is ChEMBL document CHEMBL1128718, “2-Substituted penems with amino acid-related side chains: synthesis and antibacterial activity of a new series of beta-lactam antibiotics” (1995).

≈ marks a conversion by molar mass, not a printed value.

As for `C[C@@H](O)[C@H]1C(=O)N2C(C(=O)O)=C(CN3C[C@@H](O)C[C@@H]3C(N)=O)S[C@H]12`, the MIC against Escherichia coli [1] is 1 µg/mL (≈ 2.8 µM); against Escherichia coli [2], 1 µg/mL (≈ 2.8 µM); in the test on Pseudomonas aeruginosa [3], 0.5 µg/mL (≈ 1.4 µM); in the test on Escherichia coli [4], 1 µg/mL (≈ 2.8 µM); against Pseudomonas aeruginosa [5], 1 µg/mL (≈ 2.8 µM); in the test on Escherichia coli [6], 1 µg/mL (≈ 2.8 µM). Further, the MIC against Staphylococcus aureus [7] was determined as 16 µg/mL (≈ 44.8 µM); in the test on Escherichia coli [8] it was 1 µg/mL (≈ 2.8 µM); with Enterococcus faecalis, 32 µg/mL (≈ 89.5 µM); in the test with Staphylococcus aureus [9], 0.06 µg/mL (≈ 0.168 µM); in the test with Escherichia coli [10], 1 µg/mL (≈ 2.8 µM); against Staphylococcus aureus [11], 0.25 µg/mL (≈ 0.7 µM). Further, the MIC was greater than 64 µg/mL against Pseudomonas aeruginosa [12] and 0.12 µg/mL (≈ 0.336 µM) against Staphylococcus aureus [13].
With `C[C@@H](O)[C@H]1C(=O)N2C(C(=O)O)=C(CN(C)CC(=O)N3CCN(C)CC3)S[C@H]12`, the MIC with Escherichia coli [1] stood at 1 µg/mL (≈ 2.51 µM); against Escherichia coli [2], 0.5 µg/mL (≈ 1.25 µM); with Pseudomonas aeruginosa [3], 4 µg/mL (≈ 10 µM); against Escherichia coli [4], 1 µg/mL (≈ 2.51 µM); with Pseudomonas aeruginosa [5], 1 µg/mL (≈ 2.51 µM); against Escherichia coli [6], 1 µg/mL (≈ 2.51 µM). For the same compound, the MIC against Staphylococcus aureus [7] came to 4 µg/mL (≈ 10 µM); in the test on Escherichia coli [8] it was 1 µg/mL (≈ 2.51 µM); with Enterococcus faecalis, 16 µg/mL (≈ 40.2 µM); against Staphylococcus aureus [9] it was 0.25 µg/mL (≈ 0.627 µM); with Escherichia coli [10], 1 µg/mL (≈ 2.51 µM); in the test with Staphylococcus aureus [11] it was 0.5 µg/mL (≈ 1.25 µM). The MIC was greater than 64 µg/mL against Pseudomonas aeruginosa [12] and 0.25 µg/mL (≈ 0.627 µM) against Staphylococcus aureus [13].
Consider `C[C@@H](O)[C@H]1C(=O)N2C(C(=O)O)=C(SCCNC=N)C[C@H]12` [IMIPENEM ANHYDROUS], for which the MIC in the test on Escherichia coli [1] stood at 0.12 µg/mL (≈ 0.401 µM); in the test on Escherichia coli [2], 0.12 µg/mL (≈ 0.401 µM); in the test with Pseudomonas aeruginosa [3], 0.25 µg/mL (≈ 0.835 µM); against Escherichia coli [4], 0.25 µg/mL (≈ 0.835 µM); with Pseudomonas aeruginosa [5], 0.25 µg/mL (≈ 0.835 µM); with Escherichia coli [6] it was 0.5 µg/mL (≈ 1.67 µM). Also, the MIC against Staphylococcus aureus [7] came to 0.25 µg/mL (≈ 0.835 µM); in the test on Escherichia coli [8] it was 0.25 µg/mL (≈ 0.835 µM); in the test on Enterococcus faecalis, 0.5 µg/mL (≈ 1.67 µM); against Staphylococcus aureus [9], 0.015 µg/mL (≈ 0.0501 µM); against Escherichia coli [10] it was 0.25 µg/mL (≈ 0.835 µM); in the test on Staphylococcus aureus [11], 0.12 µg/mL (≈ 0.401 µM). For the same compound, the MIC in the test on Pseudomonas aeruginosa [12] came to 1 µg/mL (≈ 3.34 µM); against Staphylococcus aureus [13] it was 0.015 µg/mL (≈ 0.0501 µM).
On to `C[C@@H](O)[C@H]1C(=O)N2C(C(=O)O)=C(COC(N)=O)S[C@H]12` [RITIPENEM], for which the minimal inhibitory concentration (MIC) was found to be 1 µg/mL (≈ 3.47 µM) with Escherichia coli [1]; 0.5 µg/mL (≈ 1.73 µM) against Escherichia coli [2]; 0.5 µg/mL (≈ 1.73 µM) in the test on Pseudomonas aeruginosa [3]; 1 µg/mL (≈ 3.47 µM) in the test on Escherichia coli [4]; 1 µg/mL (≈ 3.47 µM) in the test on Pseudomonas aeruginosa [5]; 1 µg/mL (≈ 3.47 µM) with Escherichia coli [6]. The MIC stood at 2 µg/mL (≈ 6.94 µM) against Staphylococcus aureus [7]; 1 µg/mL (≈ 3.47 µM) against Escherichia coli [8]; 2 µg/mL (≈ 6.94 µM) in the test with Enterococcus faecalis; 0.06 µg/mL (≈ 0.208 µM) against Staphylococcus aureus [9]; 1 µg/mL (≈ 3.47 µM) against Escherichia coli [10]; 0.12 µg/mL (≈ 0.416 µM) against Staphylococcus aureus [11]. Besides, the MIC in the test with Pseudomonas aeruginosa [12] was greater than 64 µg/mL; against Staphylococcus aureus [13] it was 0.12 µg/mL (≈ 0.416 µM).
